Results published in ChEMBL document CHEMBL1152557, “Solution-phase parallel synthesis of substituted chalcones and their antiparasitary activity against Giardia lamblia” (Bioorg Med Chem, 2009).
≈ marks a conversion by molar mass, not a printed value. Calls of active or inactive are those of the source. The calls are words filed in the database; no cut-off is given here.

Columns and labels:
Assay type in all cases: functional, organism-based
Giardia intestinalis [1] = test: Antigiardial activity against Giardia lamblia WB (ATCC 30957) trophozoites assessed as mild activity after 24 hrs by trypan blue assay; conditions: Giardia duodenalis
Method in brief: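 Mid-log trophozoites chilled on ice 20 min, resuspended and counted by hemocytometer; 1.5 × 10⁵ cells per well, final volume 1.5 mL, incubated 24 h at 37 °C with compound (DMSO stock diluted in medium, DMSO ≤5% v/v) at 100 µg/mL. Plates re-chilled on ice 20 min before counting. Mortality from trypan blue staining plus loss of motility. Controls: metronidazole 1–5 µg/mL, DMSO vehicle.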

Enterococcus faecalis = test: Antimicrobial activity against Enterococcus faecalis ATCC 29212 up to 100 ug/mL by broth microdilution assay
Staphylococcus aureus = test: Antimicrobial activity against Staphylococcus aureus ATCC 29213 up to 100 ug/mL by broth microdilution assay
Escherichia coli = test: Antimicrobial activity against Escherichia coli ATCC 25922 up to 100 ug/mL by broth microdilution assay
Pseudomonas aeruginosa = test: Antimicrobial activity against Pseudomonas aeruginosa ATCC 27853 up to 100 ug/mL by broth microdilution assay
Giardia intestinalis [2] = test: Antigiardial activity against Giardia lamblia WB (ATCC 30957) trophozoites after 24 hrs by trypan blue assay; conditions: Giardia duodenalis; for LC50: read-out: LD50 (the source's name)
Method in brief: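 Mid-log trophozoites, ice-chilled 20 min and counted by hemocytometer, 1.5 × 10⁵ cells per well in 1.5 mL final volume, incubated 24 h at 37 °C with compounds (DMSO stock diluted in medium, DMSO ≤5% v/v) at 100 µg/mL, then 1–100 µg/mL for selected ones. Metronidazole 1–5 µg/mL and DMSO controls. Plates ice-chilled 20 min, cells resuspended, counted. Mortality by trypan blue staining and absence of motility. IC50 and LD50 by probit analysis.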

COc1ccc(/C=C/C(=O)c2ccc(Cl)cc2)cc1
Activity (Giardia intestinalis [1]): Active
Activity (Enterococcus faecalis): inactive
Activity (Staphylococcus aureus): inactive
Activity (Escherichia coli): inactive
Activity (Pseudomonas aeruginosa): inactive

Cc1ccc(/C=C/C(=O)c2ccccc2)cc1
Activity (Giardia intestinalis [1]): Active
Activity (Enterococcus faecalis): inactive
Activity (Staphylococcus aureus): inactive
Activity (Escherichia coli): inactive
Activity (Pseudomonas aeruginosa): inactive

COc1ccc(/C=C/C(=O)c2ccc(OC)cc2)cc1
Activity (Giardia intestinalis [1]): Active
Activity (Enterococcus faecalis): inactive
Activity (Staphylococcus aureus): inactive
Activity (Escherichia coli): inactive
Activity (Pseudomonas aeruginosa): inactive

Cc1ccc(/C=C/C(=O)c2ccc(F)cc2)cc1
IC50 (Giardia intestinalis [2]): 15.3 µg/mL (≈ 63.7 µM)
LC50 (Giardia intestinalis [2]): 9.67 µg/mL (≈ 40.2 µM)
Activity (Enterococcus faecalis): inactive
Activity (Staphylococcus aureus): inactive
Activity (Escherichia coli): inactive
Activity (Pseudomonas aeruginosa): inactive

COc1ccc(C(=O)/C=C/c2ccccc2)cc1
Activity (Giardia intestinalis [1]): Active
Activity (Enterococcus faecalis): inactive
Activity (Staphylococcus aureus): inactive
Activity (Escherichia coli): inactive
Activity (Pseudomonas aeruginosa): inactive

COc1ccc(/C=C/C(=O)c2ccccc2)cc1
Activity (Giardia intestinalis [1]): Active
Activity (Enterococcus faecalis): inactive
Activity (Staphylococcus aureus): inactive
Activity (Escherichia coli): inactive
Activity (Pseudomonas aeruginosa): inactive

COc1ccc(C(=O)/C=C/c2ccc(Cl)cc2)cc1
IC50 (Giardia intestinalis [2]): 15 µg/mL (≈ 55.1 µM)
LC50 (Giardia intestinalis [2]): 7.52 µg/mL (≈ 27.6 µM)
Activity (Enterococcus faecalis): inactive
Activity (Staphylococcus aureus): inactive
Activity (Escherichia coli): inactive
Activity (Pseudomonas aeruginosa): inactive

Cc1ncc([N+](=O)[O-])n1CCO [METRONIDAZOLE]
IC50 (Giardia intestinalis [2]): 2.88 µg/mL (≈ 16.8 µM)
LC50 (Giardia intestinalis [2]): 1.63 µg/mL (≈ 9.52 µM)

COc1ccc(C(=O)/C=C/c2ccc(OC)cc2OC)cc1
Activity (Giardia intestinalis [1]): Active
Activity (Enterococcus faecalis): inactive
Activity (Staphylococcus aureus): inactive
Activity (Escherichia coli): inactive
Activity (Pseudomonas aeruginosa): inactive

COc1ccc(C(=O)/C=C/c2ccccc2F)cc1
IC50 (Giardia intestinalis [2]): 12.7 µg/mL (≈ 49.6 µM)
LC50 (Giardia intestinalis [2]): 1.99 µg/mL (≈ 7.77 µM)
Activity (Enterococcus faecalis): inactive
Activity (Staphylococcus aureus): inactive
Activity (Escherichia coli): inactive
Activity (Pseudomonas aeruginosa): inactive
